Experimental data reported in ChEMBL document CHEMBL4689842, “EUbOPEN Chemogenomics Library wave 1” (2021).

Tested on: U2OS
Experiment: Multiplex assay against U2OS
Format: toxicity, cell-based
Conditions: human
In short: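 Cells stained live at seeding with Hoechst33342, BioTracker Green Microtubule Cytoskeleton Dye, MitoTracker Red and Annexin V Alexa Fluor 680 were imaged on a CQ1 microscope at 37°C and 5% CO2 after compound addition. Their classification by CellPathfinder machine-learning gating ran from Hoechst high-intensity objects versus normal cells, to healthy, pyknosed or fragmented nuclei among normal cells, to mitotic or apoptotic among pyknosed cells. Tubulin, mitochondrial-mass and membrane-permeability phenotypes are per cents of healthy-nucleus cells.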

[1] = 12 h, 1 µM, compound concentration 1 uM, replicate 1
[2] = 12 h, 1 µM, compound concentration 1 uM, replicate 2
[3] = 12 h, 10 µM, compound concentration 10 uM, replicate 1
[4] = 12 h, 10 µM, compound concentration 10 uM, replicate 2
[5] = 24 h, 1 µM, compound concentration 1 uM, replicate 1
[6] = 24 h, 1 µM, compound concentration 1 uM, replicate 2
[7] = 24 h, 10 µM, compound concentration 10 uM, replicate 1
[8] = 24 h, 10 µM, compound concentration 10 uM, replicate 2

Compound: COc1cc2ncnc(Nc3ccc(F)c(Cl)c3)c2cc1NC(=O)/C=C/CN1CCCCC1 [DACOMITINIB ANHYDROUS]
- Population Apoptotic (%) [1]: 5%
- Population Fragmented Nuclei (%) [1]: 6%
- Population Healthy Nuclei (%) [1]: 84%
- Population Hoechst High Intensity Objects (%) [1]: 6%
- Population Membrane Permeable-Phenotype (%) [1]: 72%
- Population Mitochondria Different-Phenotype (%) [1]: 3%
- Population Mitotic Cells (%) [1]: 94%
- Population Normal (%) [1]: 93%
- Population Pyknosed Nuclei (%) [1]: 8%
- Population Tubulin-Different-Phenotype (%) [1]: 45%
- Total Cell Count [1]: 197
- Population Apoptotic (%) [2]: 60%
- Population Fragmented Nuclei (%) [2]: 11%
- Population Hoechst High Intensity Objects (%) [2]: 8%
- Population Membrane Permeable-Phenotype (%) [2]: 24%
- Population Mitochondria Different-Phenotype (%) [2]: 32%
- Population Mitotic Cells (%) [2]: 40%
- Population Normal (%) [2]: 91%
- Population Pyknosed Nuclei (%) [2]: 4%
- Population Tubulin-Different-Phenotype (%) [2]: 69%
- Total Cell Count [2]: 127
- Population Apoptotic (%) [3]: 0%
- Population Fragmented Nuclei (%) [3]: 3%
- Population Healthy Nuclei (%) [3]: 92%
- Population Hoechst High Intensity Objects (%) [3]: 3%
- Population Membrane Permeable-Phenotype (%) [3]: 31%
- Population Mitochondria Different-Phenotype (%) [3]: 7%
- Population Mitotic Cells (%) [3]: 100%
- Population Normal (%) [3]: 96%
- Population Pyknosed Nuclei (%) [3]: 4%
- Population Tubulin-Different-Phenotype (%) [3]: 15%
- Total Cell Count [3]: 182
- Population Fragmented Nuclei (%) [4]: 14%
- Population Healthy Nuclei (%) [4]: 82%
- Population Hoechst High Intensity Objects (%) [4]: 10%
- Population Membrane Permeable-Phenotype (%) [4]: 10%
- Population Mitochondria Different-Phenotype (%) [4]: 17%
- Population Normal (%) [4]: 89%
- Population Pyknosed Nuclei (%) [4]: 2%
- Population Tubulin-Different-Phenotype (%) [4]: 18%
- Total Cell Count [4]: 118
- Population Apoptotic (%) [5]: 46%
- Population Fragmented Nuclei (%) [5]: 9%
- Population Healthy Nuclei (%) [5]: 81%
- Population Hoechst High Intensity Objects (%) [5]: 5%
- Population Membrane Permeable-Phenotype (%) [5]: 65%
- Population Mitochondria Different-Phenotype (%) [5]: 5%
- Population Mitotic Cells (%) [5]: 53%
- Population Normal (%) [5]: 94%
- Population Pyknosed Nuclei (%) [5]: 9%
- Population Tubulin-Different-Phenotype (%) [5]: 39%
- Total Cell Count [5]: 262
- Population Apoptotic (%) [6]: 75%
- Population Fragmented Nuclei (%) [6]: 14%
- Population Healthy Nuclei (%) [6]: 78%
- Population Membrane Permeable-Phenotype (%) [6]: 11%
- Population Mitochondria Different-Phenotype (%) [6]: 50%
- Population Mitotic Cells (%) [6]: 25%
- Population Pyknosed Nuclei (%) [6]: 7%
- Population Tubulin-Different-Phenotype (%) [6]: 58%
- Total Cell Count [6]: 158
- Population Apoptotic (%) [7]: 40%
- Population Fragmented Nuclei (%) [7]: 5%
- Population Healthy Nuclei (%) [7]: 86%
- Population Hoechst High Intensity Objects (%) [7]: 2%
- Population Membrane Permeable-Phenotype (%) [7]: 15%
- Population Mitochondria Different-Phenotype (%) [7]: 10%
- Population Mitotic Cells (%) [7]: 59%
- Population Normal (%) [7]: 97%
- Population Pyknosed Nuclei (%) [7]: 8%
- Population Tubulin-Different-Phenotype (%) [7]: 14%
- Total Cell Count [7]: 184
- Population Apoptotic (%) [8]: 50%
- Population Fragmented Nuclei (%) [8]: 6%
- Population Healthy Nuclei (%) [8]: 87%
- Population Hoechst High Intensity Objects (%) [8]: 9%
- Population Membrane Permeable-Phenotype (%) [8]: 18%
- Population Mitochondria Different-Phenotype (%) [8]: 24%
- Population Mitotic Cells (%) [8]: 50%
- Population Normal (%) [8]: 90%
- Population Pyknosed Nuclei (%) [8]: 5%
- Population Tubulin-Different-Phenotype (%) [8]: 22%
- Total Cell Count [8]: 114

Compound: Cn1nc(C(F)(F)F)cc1-c1cnc(N2CCc3cc(S(=O)(=O)Nc4c(F)cc(Cl)cc4F)cc(N4CCCC4=O)c32)nc1 [TP-020]
- Population Apoptotic (%) [1]: 27%
- Population Fragmented Nuclei (%) [1]: 4%
- Population Healthy Nuclei (%) [1]: 88%
- Population Hoechst High Intensity Objects (%) [1]: 4%
- Population Membrane Permeable-Phenotype (%) [1]: 17%
- Population Mitochondria Different-Phenotype (%) [1]: 18%
- Population Mitotic Cells (%) [1]: 72%
- Population Normal (%) [1]: 95%
- Population Pyknosed Nuclei (%) [1]: 6%
- Population Tubulin-Different-Phenotype (%) [1]: 10%
- Total Cell Count [1]: 139
- Population Apoptotic (%) [2]: 0%
- Population Fragmented Nuclei (%) [2]: 14%
- Population Healthy Nuclei (%) [2]: 79%
- Population Hoechst High Intensity Objects (%) [2]: 15%
- Population Membrane Permeable-Phenotype (%) [2]: 15%
- Population Mitochondria Different-Phenotype (%) [2]: 15%
- Population Mitotic Cells (%) [2]: 100%
- Population Normal (%) [2]: 84%
- Population Pyknosed Nuclei (%) [2]: 5%
- Population Tubulin-Different-Phenotype (%) [2]: 15%
- Total Cell Count [2]: 134
- Population Apoptotic (%) [3]: 50%
- Population Fragmented Nuclei (%) [3]: 3%
- Population Healthy Nuclei (%) [3]: 93%
- Population Hoechst High Intensity Objects (%) [3]: 4%
- Population Membrane Permeable-Phenotype (%) [3]: 11%
- Population Mitochondria Different-Phenotype (%) [3]: 23%
- Population Mitotic Cells (%) [3]: 50%
- Population Normal (%) [3]: 95%
- Population Pyknosed Nuclei (%) [3]: 3%
- Population Tubulin-Different-Phenotype (%) [3]: 22%
- Total Cell Count [3]: 196
- Population Apoptotic (%) [4]: 16%
- Population Fragmented Nuclei (%) [4]: 8%
- Population Healthy Nuclei (%) [4]: 81%
- Population Hoechst High Intensity Objects (%) [4]: 5%
- Population Membrane Permeable-Phenotype (%) [4]: 10%
- Population Mitochondria Different-Phenotype (%) [4]: 31%
- Population Mitotic Cells (%) [4]: 83%
- Population Normal (%) [4]: 94%
- Population Pyknosed Nuclei (%) [4]: 9%
- Population Tubulin-Different-Phenotype (%) [4]: 26%
- Total Cell Count [4]: 133
- Population Apoptotic (%) [5]: 20%
- Population Fragmented Nuclei (%) [5]: 2%
- Population Healthy Nuclei (%) [5]: 90%
- Population Hoechst High Intensity Objects (%) [5]: 2%
- Population Membrane Permeable-Phenotype (%) [5]: 12%
- Population Mitochondria Different-Phenotype (%) [5]: 10%
- Population Mitotic Cells (%) [5]: 80%
- Population Normal (%) [5]: 97%
- Population Pyknosed Nuclei (%) [5]: 7%
- Population Tubulin-Different-Phenotype (%) [5]: 16%
- Total Cell Count [5]: 196
- Population Apoptotic (%) [6]: 42%
- Population Fragmented Nuclei (%) [6]: 12%
- Population Healthy Nuclei (%) [6]: 81%
- Population Hoechst High Intensity Objects (%) [6]: 5%
- Population Membrane Permeable-Phenotype (%) [6]: 13%
- Population Mitochondria Different-Phenotype (%) [6]: 23%
- Population Mitotic Cells (%) [6]: 57%
- Population Normal (%) [6]: 94%
- Population Pyknosed Nuclei (%) [6]: 5%
- Population Tubulin-Different-Phenotype (%) [6]: 11%
- Total Cell Count [6]: 163
- Population Apoptotic (%) [7]: 9%
- Population Fragmented Nuclei (%) [7]: 3%
- Population Healthy Nuclei (%) [7]: 91%
- Population Hoechst High Intensity Objects (%) [7]: 1%
- Population Membrane Permeable-Phenotype (%) [7]: 6%
- Population Mitochondria Different-Phenotype (%) [7]: 19%
- Population Mitotic Cells (%) [7]: 90%
- Population Normal (%) [7]: 98%
- Population Tubulin-Different-Phenotype (%) [7]: 29%
- Total Cell Count [7]: 268
- Population Apoptotic (%) [8]: 50%
- Population Fragmented Nuclei (%) [8]: 6%
- Population Healthy Nuclei (%) [8]: 88%
- Population Hoechst High Intensity Objects (%) [8]: 7%
- Population Membrane Permeable-Phenotype (%) [8]: 9%
- Population Mitochondria Different-Phenotype (%) [8]: 45%
- Population Mitotic Cells (%) [8]: 50%
- Population Normal (%) [8]: 92%
- Population Pyknosed Nuclei (%) [8]: 5%
- Population Tubulin-Different-Phenotype (%) [8]: 25%
- Total Cell Count [8]: 175
